From ChEMBL document CHEMBL2434855, “Aggrecanase-2 inhibitors based on the acylthiosemicarbazide zinc-binding group” (Eur J Med Chem, 2013) come the findings set out here.

Data set [1] can be described thus: Solubility of the compound at 100 uM. The format is physicochemical.
Data set [2] concerns the target T1, A disintegrin and metalloproteinase with thrombospondin motifs 5 (Homo sapiens, UniProt Q9UNA0).
T1 sequence (Q9UNA0 whole entry): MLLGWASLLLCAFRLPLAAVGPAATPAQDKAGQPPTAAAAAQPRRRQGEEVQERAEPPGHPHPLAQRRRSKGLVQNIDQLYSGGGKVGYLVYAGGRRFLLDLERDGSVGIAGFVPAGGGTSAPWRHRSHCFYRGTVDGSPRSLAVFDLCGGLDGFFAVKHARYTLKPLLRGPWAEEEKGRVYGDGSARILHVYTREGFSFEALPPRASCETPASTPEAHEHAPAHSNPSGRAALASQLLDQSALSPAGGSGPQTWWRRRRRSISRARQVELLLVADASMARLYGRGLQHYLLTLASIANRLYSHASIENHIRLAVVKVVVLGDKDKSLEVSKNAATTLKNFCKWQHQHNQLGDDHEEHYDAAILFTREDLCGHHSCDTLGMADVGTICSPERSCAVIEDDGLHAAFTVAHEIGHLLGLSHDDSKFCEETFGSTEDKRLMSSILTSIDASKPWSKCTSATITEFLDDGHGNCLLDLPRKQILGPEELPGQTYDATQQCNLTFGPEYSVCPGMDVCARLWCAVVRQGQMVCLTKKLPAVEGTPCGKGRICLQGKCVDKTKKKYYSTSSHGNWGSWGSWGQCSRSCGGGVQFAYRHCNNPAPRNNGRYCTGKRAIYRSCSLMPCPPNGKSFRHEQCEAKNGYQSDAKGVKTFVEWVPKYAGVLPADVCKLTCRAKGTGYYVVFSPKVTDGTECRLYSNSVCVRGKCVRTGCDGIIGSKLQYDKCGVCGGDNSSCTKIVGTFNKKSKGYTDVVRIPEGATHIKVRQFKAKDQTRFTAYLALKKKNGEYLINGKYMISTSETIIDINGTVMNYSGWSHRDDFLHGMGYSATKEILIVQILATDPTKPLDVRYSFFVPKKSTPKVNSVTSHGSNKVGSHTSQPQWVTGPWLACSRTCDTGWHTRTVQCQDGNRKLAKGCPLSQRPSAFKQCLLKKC
Briefly: Inhibition of human recombinant ADAMTS-5 using QTVTWPDMELPLPRNITEGEARGSVIL-TVKPIFEVSPSPL(biotinyl)K as substrate incubated 10 mins prior to substrate addition measured after 3 hrs by spectrophotometry.

Data set [3] has as its target T2, A disintegrin and metalloproteinase with thrombospondin motifs 4 (Homo sapiens, UniProt O75173).
T2 sequence (O75173 whole entry): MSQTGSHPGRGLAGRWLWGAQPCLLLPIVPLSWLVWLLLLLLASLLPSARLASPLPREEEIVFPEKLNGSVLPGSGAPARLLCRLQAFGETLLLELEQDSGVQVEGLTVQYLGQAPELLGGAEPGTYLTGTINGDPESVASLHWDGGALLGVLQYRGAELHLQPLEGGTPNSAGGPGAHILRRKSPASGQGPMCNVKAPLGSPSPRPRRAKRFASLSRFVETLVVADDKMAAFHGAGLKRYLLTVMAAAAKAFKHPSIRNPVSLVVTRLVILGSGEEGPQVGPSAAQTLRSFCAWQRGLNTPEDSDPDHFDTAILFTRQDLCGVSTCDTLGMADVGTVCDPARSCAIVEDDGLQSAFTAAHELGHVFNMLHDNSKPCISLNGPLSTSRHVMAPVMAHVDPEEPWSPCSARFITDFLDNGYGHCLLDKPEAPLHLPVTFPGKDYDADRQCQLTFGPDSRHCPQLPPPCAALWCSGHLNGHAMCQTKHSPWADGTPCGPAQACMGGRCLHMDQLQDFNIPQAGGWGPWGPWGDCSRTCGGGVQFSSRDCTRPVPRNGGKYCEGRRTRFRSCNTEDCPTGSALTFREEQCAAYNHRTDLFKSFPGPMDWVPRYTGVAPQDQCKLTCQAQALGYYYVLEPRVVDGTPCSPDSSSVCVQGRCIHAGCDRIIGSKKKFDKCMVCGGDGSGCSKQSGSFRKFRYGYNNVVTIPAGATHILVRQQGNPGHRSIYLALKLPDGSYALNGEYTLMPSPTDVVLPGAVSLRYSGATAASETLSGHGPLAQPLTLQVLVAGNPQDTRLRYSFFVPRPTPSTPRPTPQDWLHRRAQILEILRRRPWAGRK
In words: Inhibition of human recombinant ADAMTS-4 using QTVTWPDMELPLPRNITEGEARGSVIL-TVKPIFEVSPSPL(biotinyl)K as substrate incubated for 10 mins prior to substrate addition measured after 3 hrs by spectrophotometry. An outline of the steps: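 It was then added to streptavidin wells coated with the biotinylated 41-mer aggrecan peptide and reacted for 3 h at 37 °C. Cleavage product was detected by BC-3 anti-ARGxx ELISA with HRP and TMB, read at 450 nm.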

For data set [4], the target named is T3, A disintegrin and metalloproteinase with thrombospondin motifs 5 (Homo sapiens) (UniProt Q9UNA0).
T3 sequence (whole entry): T1 sequence (Q9UNA0 whole entry)
Briefly: Inhibition of human recombinant ADAMTS-5 using QTVTWPDMELPLPRNITEGEARGSVIL-TVKPIFEVSPSPL(biotinyl)K as substrate at 100 uM incubated 10 mins prior to substrate addition measured after 3 hrs by spectrophotometry.

For data set [5], the target named is T3, A disintegrin and metalloproteinase with thrombospondin motifs 5 (Homo sapiens). In words: Inhibition of human recombinant ADAMTS-5 using bovine articular aggrecan as substrate incubated 20 mins prior to substrate addition measured after 48 hrs by spectrophotometry. An outline of the steps:
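ADAMTS-5 (3.4 µL of 600 nM stock) was pre-incubated 20 min at 37 °C with compound or 4% DMSO vehicle in Tris/NaCl/CaCl₂/Brij35, pH 7.5. Bovine articular aggrecan (50 µg/mL final) was added for 48 h at 37 °C, then stopped with EDTA. Samples were bound to PVDF and digested with chondroitinase ABC and keratanase. The ARGSVIL neoepitope was detected by BC-3 ELISA with TMB, read at 450 nm.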

One may read the IC50 as the point on the concentration scale where inhibition reaches its midpoint. The term inhibition denotes the percentage by which the read-out fell short of the control.

Turning to `O=C(COc1ccc(-c2ccccc2)cc1)NNC(=S)NCc1ccc(-c2ccccc2)cc1`, the solubility entry in data set [1] was “Insoluble”. Further, the IC50 in data set [2] was 60000 nM. `O=C(NNC(=S)NCc1ccc(-c2ccccc2)cc1)c1ccc(Cl)cc1`: the half-maximal inhibitory concentration (IC50) in data set [3] was determined as 1600 nM; in data set [2], 700 nM. In the case of `O=C(COc1ccc(F)cc1)NNC(=S)NCc1ccc(-c2ccccc2)cc1`, in data set [2], the 50% inhibitory concentration (IC50) amounted to 100000 nM. Besides, in data set [4], the inhibition was found to be 49%. Take `COc1ccc(OCC(=O)NNC(=S)NCc2ccc(-c3ccccc3)cc2)cc1`: the concentration for half-maximal inhibition (IC50) in data set [2] was determined as 1700 nM. On to `O=C(Cc1ccc(-c2ccccc2)cc1)NNC(=S)NCCCCC1CCCCC1`, for which the IC50 in data set [3] was found to be 730 nM; in data set [2] it was 300 nM. With `O=C(COc1ccc(Cl)cc1)NCC(S)C(=O)NCCc1ccccc1` (stereo not given), the IC50 in data set [2] came to 8700 nM. Same read-out and setting: the value for `O=C(COc1ccc(Cl)cc1)NNC(=S)NCCCn1ccnc1` was 1600 nM. As to `O=C(COc1ccc(Cl)cc1)NCC(=S)NCc1ccc(-c2ccccc2)cc1`, the IC50 in data set [2] was over 100000 nM. In data set [4], the inhibition is under 30%. For the compound `O=C(CNc1ccc(Cl)cc1)NNC(=S)NCc1ccc(-c2ccccc2)cc1`, the IC50 in data set [2] came out at 6300 nM. Take `O=C(COc1ccc(Cl)cc1)NNC(=S)NCCc1ccccc1`: the IC50 in data set [2] came out at 2800 nM. For `O=C(COc1ccc([N+](=O)[O-])cc1)NNC(=S)NCCCCC1CCCCC1`, the figures for the concentration for half-maximal inhibition (IC50) in data set [3] and in data set [2] were 790 nM and 810 nM, respectively. As for `CC(C)(Oc1ccc(Cl)cc1)C(=O)NNC(=S)NCc1ccc(-c2ccccc2)cc1`, the concentration for half-maximal inhibition (IC50) in data set [2] amounted to 6900 nM. Regarding `O=C(COc1ccccc1)NNC(=S)NCCCCC1CCCCC1`, in data set [2], the IC50 was over 100000 nM. Besides, in data set [4], the inhibition is under 20%. As to `O=C(COc1cccc2ccccc12)NNC(=S)NCc1ccc(-c2ccccc2)cc1`, the IC50 in data set [2] came out at 4100 nM.

As for `O=C(COc1cccc(Cl)c1)NNC(=S)NCc1ccc(-c2ccccc2)cc1`, in data set [2], the 50% inhibitory concentration (IC50) is 2100 nM. Take `O=C(COc1ccc(Cl)cc1)NNC(=S)NCc1ccccc1`: the 50% inhibitory concentration (IC50) in data set [2] was determined as 12600 nM. `O=C(NNC(=S)NCc1ccc(-c2ccccc2)cc1)C1CNc2cc(Cl)ccc2O1` (stereo not given): in data set [2], the IC50 is 3300 nM.

In the case of `O=C(Cc1nc(-c2ccccc2)no1)NNC(=S)NCCCCC1CCCCC1`, the half-inhibitory concentration (IC50) in data set [2] was 340 nM. On to `O=C(COc1ccc(Cl)cc1)Nn1ccn(Cc2ccc(-c3ccccc3)cc2)c1=S`, for which the half-inhibitory concentration (IC50) in data set [2] was over 100000 nM. Further, the inhibition in data set [4] is under 30%. As to `O=C(Cc1ccc(-c2ccccc2)cc1)NNC(=S)NCCc1ccc(Cl)cc1`, the concentration for half-maximal inhibition (IC50) in data set [2] is 5200 nM. For the compound `O=C(Cc1nc(-c2cnccn2)no1)NNC(=S)NCCCCC1CCCCC1`, the half-inhibitory concentration (IC50) in data set [2] was found to be 3100 nM.

As to `O=C(COc1ccccc1)NNC(=S)NCc1ccc(-c2ccccc2)cc1`, the IC50 in data set [2] was 10000 nM.

With `O=C(COc1ccc(Cl)cc1)NNC(=S)NCc1ccccc1-c1ccccc1`, the IC50 turned out to be 2900 nM in data set [3] and 490 nM in data set [2].

For the compound `O=C(COc1ccc(Cl)c(Cl)c1)NNC(=S)NCc1ccc(-c2ccccc2)cc1`, in data set [2], the IC50 was found to be 1200 nM. In the case of `O=C(COc1ccc(C(F)(F)F)cc1)NNC(=S)NCc1ccc(-c2ccccc2)cc1`, the half-maximal inhibitory concentration (IC50) in data set [2] stood at 1700 nM. Consider `O=C(COc1ccccc1Cl)NNC(=S)NCc1ccc(-c2ccccc2)cc1`, for which, in data set [2], the 50% inhibitory concentration (IC50) was determined as 1900 nM. Still for that read-out and setting: to `O=C(COc1ccc(Cl)cc1Cl)NNC(=S)NCc1ccc(-c2ccccc2)cc1` belongs 1200 nM.

For `CN(NC(=S)NCCCCC1CCCCC1)C(=O)COc1ccc(Cl)cc1`, the half-maximal inhibitory concentration (IC50) in data set [2] is over 100000 nM. In data set [4], the inhibition is under 30%.

With `O=C(NNC(=S)NCCCCC1CCCCC1)C1CNc2cc(Cl)ccc2O1` (stereo not given), the IC50 in data set [2] was 1260 nM. Still for that read-out and setting: to `O=C(COc1ccc(Cl)cc1)NNC(=S)NCc1cccc(-c2ccccc2)c1` belongs 2300 nM. In the case of `O=C(COc1ccc(Cl)cc1)NNC(=S)NCCCc1ccccc1`, the results for the IC50 in data set [3] and in data set [2] were 2000 nM and 1400 nM, respectively. Turning to `CN(NC(=S)NCc1ccc(-c2ccccc2)cc1)C(=O)COc1ccc(Cl)cc1`, the half-inhibitory concentration (IC50) in data set [2] is over 100000 nM. Moreover, the inhibition in data set [4] was under 30%. For the compound `O=C(COc1ccc([N+](=O)[O-])cc1)NNC(=S)NCc1ccc(-c2ccccc2)cc1`, in data set [2], the IC50 was found to be 4000 nM. Take `O=C(NNC(=S)NCCCCC1CCCCC1)c1ccc(Cl)cc1`: the inhibition result in data set [5] is “Dose-dependent effect”. Also, the IC50 in data set [3] was found to be 1400 nM; in data set [2], 670 nM. As to `O=C(COc1ccc(C(F)(F)F)cc1)NNC(=S)NCCCCC1CCCCC1`, the IC50 in data set [3] is 610 nM; in data set [2], 540 nM. For `O=C(COc1ccc(Cl)cc1)NNC(=S)N1CCC(Cc2ccccc2)CC1`, the half-maximal inhibitory concentration (IC50) in data set [2] stood at 1600 nM.

In the case of `O=C(COc1ccc(Cl)cc1)NNC(=S)NCc1ccc(-c2ccccc2)cc1`, in data set [2], the IC50 is 1200 nM. The same measure, in the same setting: to `O=C(COc1ccc(Cl)cc1)NNC(=S)NCCCCc1ccccc1` belongs 1000 nM. With `COc1ccc(OCC(=O)NNC(=S)NCCCCC2CCCCC2)cc1`, in data set [2], the concentration for half-maximal inhibition (IC50) was over 100000 nM. Besides, the inhibition in data set [4] was 50%. In the case of `O=C(COc1ccc(OCc2ccccc2)cc1)NNC(=S)NCc1ccc(-c2ccccc2)cc1`, the IC50 in data set [2] was found to be 1000 nM.

On to `CC(=O)NNC(=S)NCCCCC1CCCCC1`, for which the IC50 in data set [2] was over 100000 nM. Further, the inhibition in data set [4] is under 20%.

In the case of `O=C(COc1cccc2ccccc12)NNC(=S)NCCCCC1CCCCC1`, the concentration for half-maximal inhibition (IC50) in data set [3] turned out to be 1000 nM; in data set [2], 880 nM. Take `O=C(COc1ccc(Cl)cc1)NNC(=S)NCc1cccnc1`: in data set [2], the IC50 was found to be 100000 nM. The inhibition in data set [4] was determined as 50%.

For `O=C(COc1ccc2ccccc2c1)NNC(=S)NCc1ccc(-c2ccccc2)cc1`, in data set [2], the IC50 was 3200 nM. Take `CN(CCCCc1ccccc1)C(=S)NNC(=O)COc1ccc(Cl)cc1`: the results for the IC50 in data set [3] and in data set [2] were 1500 nM and 1100 nM, respectively.
